We go through 32 molecules from ChEMBL document CHEMBL1268911, “Novel agonists and antagonists for human protease activated receptor 2” (J Med Chem, 2010).

SMILES strings stand for the structures. Calls of active or inactive are those of the source. The calls are words filed in the database; no cut-off is given here.

Type in all cases: functional, cell-based
For experiment [1], the target named is T1, Proteinase-activated receptor 2 (Homo sapiens, UniProt P55085).
T1 sequence (P55085 whole entry): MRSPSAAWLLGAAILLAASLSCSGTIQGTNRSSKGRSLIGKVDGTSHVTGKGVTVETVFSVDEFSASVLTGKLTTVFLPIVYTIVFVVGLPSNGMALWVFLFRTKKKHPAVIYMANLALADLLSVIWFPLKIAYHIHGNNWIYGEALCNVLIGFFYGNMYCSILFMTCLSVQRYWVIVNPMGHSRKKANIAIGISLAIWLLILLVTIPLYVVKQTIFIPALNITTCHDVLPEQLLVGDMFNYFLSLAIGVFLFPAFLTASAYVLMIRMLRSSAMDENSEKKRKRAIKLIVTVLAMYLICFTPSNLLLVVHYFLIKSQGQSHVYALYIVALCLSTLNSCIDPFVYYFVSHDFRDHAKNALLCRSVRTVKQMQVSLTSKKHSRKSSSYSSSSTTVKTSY
The experiment is described as follows: Agonist activity at PAR2 receptor in human HT-29 cells assessed as induction of intracellular calcium release. (Calcium assays in cells follow changes in intracellular calcium, usually with a dye or a luminescent sensor.)

Experiment [2] has as its target Proteinase-activated receptor 2 (Homo sapiens) (UniProt P55085). Nature of the experiment: Agonist activity at PAR2 receptor in human HT-29 cells assessed as induction of intracellular calcium release at 1 uM relative to SLIGRLI-NH2. Put shortly:
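HT29 cells, Fluo-3 AM loaded, in HBSS/HEPES/probenecid buffer pH 7.4 with 2% DMSO final. Each agonist given once at 1 μM. Fluorescence (ex 495/em 520 nm) was read over 60 s after addition, and iCa2+ release was compared with SLIGRLI-NH2.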

For experiment [3] the target is unchanged. Nature of the experiment: Agonist activity at PAR2 receptor in human HT-29 cells assessed as induction of intracellular calcium release at 50 uM relative to […]. The method in brief:
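HT29 cells loaded with Fluo-3 AM in HBSS/HEPES/probenecid, pH 7.4. Compounds were tested at one concentration, 50 μM, and Ca2+ release (ex 495/em 520 nm, 60 s read) was expressed relative to 2-furoyl-LIGRLI-NH2 at the same concentration.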

Experiment [4] shares this target. Nature of the experiment: Antagonist activity at PAR2 receptor in human HT-29 cells assessed as inhibition of intracellular calcium release at 5 uM relative to SLIGRLI-NH2. Details: scale not given: the % may be the effect or the level left. Put shortly:
(§1)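 Single-point inhibition in Fluo-3-loaded HT29 cells. Antagonist was given at 5 or 50 μM before 2.5 μM SLIGRLI-NH2. Calcium efflux was read as fluorescence and expressed as percent inhibition, with 100% meaning complete block.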

In experiment [5] the target is T1, Proteinase-activated receptor 2. Nature of the experiment: Agonist activity at human PAR2 receptor in HEK293 cells assessed as induction of intracellular calcium release.
For experiment [6] the target is unchanged. The experiment is described as follows: Antagonist activity at PAR2 receptor in human HT-29 cells assessed as inhibition of intracellular calcium release.
Experiment [7] concerns the target Proteinase-activated receptor 2 (Homo sapiens) (UniProt P55085). The experiment is described as follows: Antagonist activity at PAR2 receptor in human HT-29 cells assessed as inhibition of intracellular calcium release at 50 uM relative to SLIGRLI-NH2. The method in brief:
as §1

Experiment [8] has as its target T2, Proteinase-activated receptor 1 (Homo sapiens) (UniProt P25116).
T2 sequence (whole entry): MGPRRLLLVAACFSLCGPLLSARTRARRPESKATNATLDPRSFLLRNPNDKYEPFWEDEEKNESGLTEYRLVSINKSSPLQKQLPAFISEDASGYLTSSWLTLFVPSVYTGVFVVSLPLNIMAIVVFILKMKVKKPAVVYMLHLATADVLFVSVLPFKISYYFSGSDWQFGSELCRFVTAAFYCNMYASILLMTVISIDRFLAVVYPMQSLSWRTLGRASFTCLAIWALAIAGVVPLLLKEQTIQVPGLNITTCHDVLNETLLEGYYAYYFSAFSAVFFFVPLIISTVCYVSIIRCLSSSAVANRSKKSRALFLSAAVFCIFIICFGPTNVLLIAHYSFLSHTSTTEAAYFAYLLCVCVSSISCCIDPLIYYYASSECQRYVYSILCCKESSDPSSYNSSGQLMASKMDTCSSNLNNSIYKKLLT
The experiment is described as follows: Agonist activity at human PAR1 receptor in HEK293 cells relative to TFLLR-NH2.

A word on the EC50: it is the concentration giving half of the maximal effect. For `CC[C@H](C)[C@H](NC(=O)[C@H](CC1CCCCC1)NC(=O)c1ccno1)C(=O)N1CCCCC1C(=O)N1CCC(CN)CC1` (stereo partly specified), the EC50 in experiment [1] stood at 7.1 µM.

Take `CC[C@H](C)C(NC(=O)[C@H](CC1CCCCC1)NC(=O)c1ccno1)C(=O)NCCC(=O)NCc1cccnc1` (single isomer, unassigned): in experiment [2], the Activity amounted to 122%.

Consider `CC(C)C[C@H](NC(=O)c1ccco1)C(=O)N[C@@H](Cc1ccccc1)C(N)=O`, for which the Activity in experiment [3] came to 22%.

`CC[C@H](C)[C@H](NC(=O)[C@H](CC1CCCCC1)NC(=O)c1ccno1)C(=O)N1CCc2ccccc2C1`: in experiment [4], the Activity was 40%.

`CC[C@H](C)[C@H](NC(=O)[C@H](CC1CCCCC1)NC(=O)c1ccno1)C(=O)NCCCCC(=O)Nc1ccc(CCN)cc1`: in experiment [2], the Activity was 142%.

As to `CC[C@H](C)[C@H](NC(=O)[C@H](CC1CCCCC1)NC(=O)c1ccno1)C(=O)Nc1cccc2ccccc12`, the Activity in experiment [4] worked out at 40%.

As for `CC[C@H](C)[C@H](NC(=O)[C@H](CC1CCCCC1)NC(=O)c1ccno1)C(=O)Nc1ccccc1-c1ccccc1`, the Activity in experiment [4] was 40%.

As for `CC[C@H](C)[C@H](NC(=O)[C@H](CC1CCCCC1)NC(=O)c1ccno1)C(=O)NCCCN`, the Activity in experiment [2] is 57%.

As for `CC[C@H](C)[C@H](NC(=O)[C@H](CC1CCCCC1)NC(=O)c1ccno1)C(=O)N1CCCC(C(=O)N2CCC(CN)CC2)C1` (stereo partly specified), in experiment [1], the EC50 turned out to be 17.1 µM.

`CC[C@H](C)[C@H](NC(=O)[C@H](CC1CCCCC1)NC(=O)c1ccco1)C(N)=O`: the EC50 in experiment [5] is above 50 µM. Further, the Activity in experiment [3] was found to be 58%.

Turning to `CC[C@H](C)[C@H](NC(=O)[C@H](CC1CCCCC1)NC(=O)c1ccno1)C(=O)NCCCCC(=O)N1CCC(CN)CC1`, the Activity in experiment [2] was 181%.

For `CC[C@H](C)[C@H](NC(=O)[C@H](CC1CCCCC1)NC(=O)c1ccno1)C(=O)NC1CCN([C@@H](CC(C)C)C(=O)N2CCC(CN)CC2)C1=O` (stereo partly specified), the half-maximal effective concentration (EC50) in experiment [1] is 13.5 µM.

`CC[C@H](C)[C@H](NC(=O)[C@H](CC1CCCCC1)NC(=O)c1ccno1)C(=O)NCCC(=O)N1CCC(CN)CC1`: the Activity in experiment [2] is 97%.

Turning to `CC[C@H](C)[C@H](NC(=O)[C@H](CC1CCCCC1)NC(=O)c1ccno1)C(=O)N[C@H]1CCC2SC[C@@H](C(=O)N3CCC(CN)CC3)N2C1=O` (stereo partly specified), the EC50 in experiment [1] (ht-29) came to 6.1 µM.

Regarding `CC[C@H](C)[C@H](NC(=O)[C@H](CC1CCCCC1)NC(=O)c1ccno1)C(=O)Nc1ccc(CC(=O)N2CCOCC2)cc1`, the IC50 in experiment [6] (read-out: IC50) was determined as 57 µM.

Regarding `CC[C@H](C)[C@H](NC(=O)[C@H](CC1CCCCC1)NC(=O)c1coc(C)n1)C(N)=O`, the EC50 in experiment [5] is above 100 µM.

Take `CC[C@H](C)[C@H](NC(=O)[C@H](CC1CCCCC1)NC(=O)c1ccno1)C(=O)N1CCC2(CCc3ccccc32)CC1`: in experiment [4], the Activity is 40%. Further, in experiment [6] (read-out: pIC50 (converted)), the IC50 was 7.94 µM. Besides, the inhibition entry in experiment [7] is “Active”.

On to `CC[C@H](C)[C@H](NC(=O)[C@H](Cc1ccccc1)NC(=O)c1ccco1)C(N)=O`, for which, in experiment [3], the Activity came to 67%. Moreover, the result in experiment [8] was Active.

Take `CC[C@H](C)[C@H](NC(=O)[C@H](CC1CCCCC1)NC(=O)c1ccno1)C(=O)NCCC(=O)Nc1ccc(CCN)cc1`: the Activity in experiment [2] was determined as 130%.

As to `CC[C@H](C)[C@H](NC(=O)[C@@H](NC(=O)c1ccco1)C1CCCCC1)C(N)=O`, in experiment [3], the Activity is 12%.

Regarding `CC(C)C[C@H](NC(=O)c1ccco1)C(=O)N[C@@H](CC1CCCCC1)C(N)=O`, the Activity in experiment [3] came to 43%.

For `CC[C@H](C)[C@H](NC(=O)[C@H](CC1CCCCC1)NC(=O)c1ccno1)C(=O)NCc1ccc(C(=O)N2CCC(CN)CC2)cc1`, the EC50 in experiment [1] was determined as 1.1 µM.

With `CC[C@H](C)[C@H](NC(=O)[C@H](CC1CCCCC1)NC(=O)c1ccno1)C(=O)Nc1cccc(C(=O)N2CCC(CN)CC2)c1`, the EC50 in experiment [1] was 2.2 µM.

Take `CC[C@H](C)[C@H](NC(=O)[C@H](CC1CCCCC1)NC(=O)c1ccno1)C(=O)N1CCC(C(=O)N2CCC(CN)CC2)CC1`: in experiment [1], the EC50 came out at 13.7 µM.

With `CC[C@H](C)[C@H](NC(=O)[C@H](CC1CCCCC1)NC(=O)c1ccno1)C(=O)N1CCN(c2ccccc2C)CC1`, the Activity in experiment [4] was determined as 40%.

`CC[C@H](C)[C@H](NC(=O)[C@H](CC(C)C)NC(=O)c1ccco1)C(N)=O`: in experiment [3], the Activity is 38%.

Regarding `CC[C@H](C)[C@H](NC(=O)[C@H](CC1CCCCC1)NC(=O)c1cnccn1)C(N)=O`, the EC50 in experiment [5] was above 100 µM.

With `CC[C@H](C)[C@H](NC(=O)[C@H](CC1CCCCC1)NC(=O)c1ccno1)C(=O)Nc1ccc(C(=O)N2CCC(CN)CC2)cc1`, the EC50 in experiment [1] was above 50 µM.

As to `CC[C@H](C)[C@H](NC(=O)[C@H](CC1CCCCC1)NC(=O)c1ccno1)C(=O)NCCCCC(=O)NCc1cccnc1`, the Activity in experiment [2] was found to be 130%.

Consider `CC[C@H](C)[C@H](NC(=O)[C@H](CC1CCCCC1)NC(=O)c1ccno1)C(=O)N1CCN(c2ccccc2)CC1`, for which the Activity in experiment [4] amounted to 40%.

Consider `CC[C@H](C)[C@H](NC(=O)[C@H](CC1CCCCC1)NC(=O)c1ccno1)C(=O)NCCCCCN`, for which the Activity in experiment [2] stood at 60%.

As to `CC(C)C[C@H](NC(=O)c1ccco1)C(=O)N[C@@H](Cc1ccc(F)cc1)C(N)=O`, in experiment [3], the Activity turned out to be 19%.
